Results reported in ChEMBL document CHEMBL2093137, “WHO-TDR NTD Screening”.
Converted amounts (≈) assume the structure as drawn.

Legend:
[1] = WHO-TDR: Cytotoxicity; type: toxicity, cell-based; conditions: human, MRC5 cells
Plasmodium falciparum K1 = test: WHO-TDR: Malaria; type: functional, organism-based, Homo sapiens; conditions: Erythrocyte
How it was run: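 Values are IC50 figures for antiplasmodial potency. They come from a whole-organism screen of 10,000 diverse Life Chemicals compounds against Plasmodium falciparum K1 growing inside human red blood cells, run by previously published standard procedures.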

Trypanosoma cruzi = test: WHO-TDR: Chagas disease; type: functional, organism-based, Homo sapiens; conditions: MRC5
How it was run: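 A diverse library of 10,000 compounds from Life Chemicals, filtered for drug-likeness and reactive groups, was screened against intracellular amastigotes of Trypanosoma cruzi Tulahuen CL2 beta-galactosidase strain. The parasites were grown in MRC-5SV2 human lung fibroblast host cells, and a reference drug served as positive control under previously published standard procedures. Antiparasitic potency is given as IC50.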

[2] = test system: Trypanosoma brucei brucei; test: WHO-TDR: Human African Trypanosomiasis (HAT); type: functional, organism-based; conditions: Squib-427
How it was run: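 Values are IC50 figures for antiparasitic potency. They come from a whole-organism screen of 10,000 diverse Life Chemicals compounds against bloodstream-form Trypanosoma brucei (Squib 427 strain).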

Leishmania infantum = test: WHO-TDR: Leishmaniasis; type: functional, organism-based, Mus musculus; conditions: Macrophage
How it was run: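 Values are IC50 figures for antiparasitic potency. They come from a whole-organism screen of a 10,000-compound diverse Life Chemicals library against Leishmania infantum MHOM/MA(BE)/67 amastigotes inside murine peritoneal macrophage host cells.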

Schistosoma mansoni = test: WHO-TDR: Schistosomiasis; type: functional; parameters: concentration or dose not given beside the values
How it was run: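 Values are reported as percent inhibition and IC50. They come from a whole-organism screen of a 10,000-compound diverse Life Chemicals library against larval and/or adult worms of Schistosoma mansoni, Puerto Rican strain. The library had been filtered for drug-likeness and reactive groups.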

Onchocerca ochengi = test: WHO-TDR: Onchocerciasis; type: functional; parameters: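 at 12.5 µM on microfilariae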
How it was run: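 Values are reported as percent inhibition and as IC50. They come from a whole-organism screen of a 10,000-compound diverse Life Chemicals library against microfilariae of Onchocerca ochengi or Onchocerca lienalis. The screen followed previously published standard procedures, with reference drugs as positive controls.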

Brugia malayi = test: WHO-TDR: Lymphatic Filariasis; type: functional; parameters: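 tested at 10 µM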
How it was run: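 Values are percent inhibition and IC50 from a whole-organism screen against Brugia malayi microfilariae. The compounds, 10,000 in all, came from a diverse Life Chemicals library filtered for drug-likeness and reactive groups.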

SMILES	IC50 (Plasmodium falciparum K1) [µg/mL]	IC50 [2] [µg/mL]	IC50 (Leishmania infantum) [µg/mL]	IC50 [1] [µg/mL]	IC50 (Trypanosoma cruzi) [µg/mL]	% Inhibition (Schistosoma mansoni) [%]	% Inhibition (Onchocerca ochengi) [%]	% Inhibition (Brugia malayi) [%]
COc1ccc(-c2nnc(NC(=O)c3ccn(C)n3)o2)cc1OC	> 9.88	> 9.88	> 9.88	1.41 (≈ 4.28 µM)	> 9.88	25	100	0
CCn1ccnc1N1CCN(C(=O)c2cccc(OC)c2OC)CC1	> 11.4	> 11.4	0.37 (≈ 1.07 µM)	> 11.4	> 11.4	8.3	0	0
COc1ccccc1C(=O)N1CCN(c2nccn2-c2ccccc2F)CC1	> 12.5	> 12.5	> 12.5	> 12.5	> 12.5	25	100	0
COc1cccc(OCC(=O)N2CCN(c3nccn3-c3cccc(Cl)c3)CC2)c1	12.2 (≈ 28.5 µM)	4.61 (≈ 10.8 µM)	0.45 (≈ 1.05 µM)	> 13.9	9.15 (≈ 21.4 µM)	0	0	0
COc1ccc(CC(=O)N2CCN(c3nccn3-c3cccc(Cl)c3)CC2)cc1OC	> 14.3	> 14.3	0.464 (≈ 1.05 µM)	> 14.3	> 14.3	16.7	0	0
Cn1ccnc1N1CCN(CC(=O)Nc2ccccc2C(F)(F)F)CC1	> 11	> 11	0.357 (≈ 0.972 µM)	> 11	> 11	0	0	0
CCn1ccnc1N1CCN(CC(=O)NC2CCCCC2)CC1	> 11.8	> 11.8	0.381 (≈ 1.19 µM)	> 11.8	> 11.8	0	0	0
O=C(CN1CCN(c2nccn2-c2cccc(Cl)c2)CC1)N1CCc2ccccc21	7.54 (≈ 17.9 µM)	4.69 (≈ 11.1 µM)	0.481 (≈ 1.14 µM)	14.2 (≈ 33.6 µM)	5.05 (≈ 12 µM)	0	75	0
O=C(CN1CCN(c2nccn2-c2cccc(Cl)c2)CC1)Nc1ccc(F)cc1F	12.6 (≈ 29.2 µM)	4.79 (≈ 11.1 µM)	4.9 (≈ 11.4 µM)	> 15.1	4.67 (≈ 10.8 µM)	0	100	0
O=C(Nc1ccc2c(c1)N(C(=O)c1cccs1)CC2)c1cc2ccccc2oc1=O	> 12.5	> 12.5	0.404 (≈ 0.97 µM)	> 12.5	> 12.5	16.7	0	0
COc1cc(C(=O)Nc2ccc3c(c2)N(C(=O)c2ccco2)CC3)cc(OC)c1OC	11.5 (≈ 27.1 µM)	> 12.7	> 12.7	2.08 (≈ 4.91 µM)	> 12.7	16.7	100	0
CC(=O)N1CCc2ccc(NC(=O)c3ccc(C(C)(C)C)cc3)cc21	> 10.1	> 10.1	> 10.1	> 10.1	0.3 (≈ 0.892 µM)	16.7	0	0
CCn1nc(C)cc1C(=O)N1CCN(c2nc3c(C)ccc(C)c3s2)CC1	> 11.5	> 11.5	> 11.5	> 11.5	> 11.5	16.7	100	0
COc1ccc(Cl)cc1NC(=O)CSc1ccc(NC(=O)C2CC2)nn1	> 11.8	> 11.8	> 11.8	> 11.8	> 11.8	33.3	100	0
CCn1ccc(C(=O)Nc2nc(C(C)(C)C)cs2)n1	> 8.35	> 8.35	> 8.35	> 8.35	> 8.35	16.7	100	0
CCn1ccc(C(=O)Nc2ccc(C)cc2C(=O)c2ccccc2)n1	> 10	> 10	> 10	> 10	> 10	0	100	0
CCn1nc(C(=O)Nc2nnc(-c3ccc4c(c3)CCCC4)o2)cc1C	> 10.5	> 10.5	> 10.5	> 10.5	> 10.5	16.7	100	0

Second part, led by results:

IC50 (Plasmodium falciparum K1) [µg/mL]	IC50 [2] [µg/mL]	IC50 (Leishmania infantum) [µg/mL]	SMILES	IC50 [1] [µg/mL]	IC50 (Trypanosoma cruzi) [µg/mL]	% Inhibition (Schistosoma mansoni) [%]	% Inhibition (Onchocerca ochengi) [%]	% Inhibition (Brugia malayi) [%]
> 12.1	> 12.1	0.391 (≈ 0.971 µM)	COc1ccc(OC)c2sc(N(CC3CCCO3)C(=O)c3ccn(C)n3)nc12 (stereo not drawn)	> 12.1	> 12.1	16.7	0	0
4.25 (≈ 10.7 µM)	4.21 (≈ 10.6 µM)	2.56 (≈ 6.45 µM)	Cc1ccc(-n2ccnc2N2CCN(C(=O)c3ccc4ccccc4c3)CC2)cc1	2.65 (≈ 6.67 µM)	2.67 (≈ 6.73 µM)	8.3	100	0
6.82 (≈ 18.3 µM)	4.07 (≈ 10.9 µM)	> 12.3	Cc1ccc(-n2ccnc2N2CCN(C(=O)/C=C\c3ccccc3)CC2)cc1	> 12.3	3.88 (≈ 10.4 µM)	25	100	0
6.13 (≈ 14.4 µM)	4.5 (≈ 10.5 µM)	4.5 (≈ 10.5 µM)	COc1cc(OC)cc(C(=O)N2CCN(c3nccn3-c3cccc(Cl)c3)CC2)c1	> 13.9	4.18 (≈ 9.78 µM)	0	100	0
> 13.2	3.83 (≈ 9.51 µM)	4.27 (≈ 10.6 µM)	O=C(c1ccc(F)c(F)c1)N1CCN(c2nccn2-c2cccc(Cl)c2)CC1	> 13.2	11.4 (≈ 28.2 µM)	0	100	0
12 (≈ 31.1 µM)	4.77 (≈ 12.3 µM)	0.411 (≈ 1.06 µM)	O=C(Cc1cccs1)N1CCN(c2nccn2-c2cccc(Cl)c2)CC1	> 12.7	7.14 (≈ 18.5 µM)	0	50	0
> 11.5	5.13 (≈ 13.4 µM)	0.372 (≈ 0.97 µM)	Cn1ccnc1N1CCN(CC(=O)Nc2ccc(OC(F)(F)F)cc2)CC1	> 11.5	> 11.5	0	50	0
> 12.4	> 12.4	0.402 (≈ 1.18 µM)	CCn1ccnc1N1CCN(CC(=O)NCc2ccc(C)cc2)CC1	> 12.4	> 12.4	0	0	0
6.19 (≈ 15.7 µM)	5.48 (≈ 13.9 µM)	> 11.8	Cc1ccc(NC(=O)CN2CCN(c3nccn3-c3ccccc3F)CC2)cc1	> 11.8	11.2 (≈ 28.6 µM)	0	100	0
> 10.3	> 10.3	0.333 (≈ 0.972 µM)	CC(C)(C)C(=O)N1CCc2ccc(NC(=O)Cc3cccs3)cc21	> 10.3	4.11 (≈ 12 µM)	0	50	0
> 9.79	> 9.79	0.317 (≈ 0.971 µM)	O=C(Nc1ccc2c(c1)N(C(=O)C1CCCO1)CC2)c1ccco1 (stereo not drawn)	> 9.79	> 9.79	0	0	0
> 9.49	> 9.49	0.307 (≈ 0.971 µM)	CC(=O)N1CCc2ccc(NC(=O)c3ccc(F)c(F)c3)cc21	> 9.49	2.93 (≈ 9.25 µM)	8.3	75	0
0.955 (≈ 3 µM)	> 9.55	> 9.55	CCn1ccc(C(=O)Nc2ccc3nc(SC)sc3c2)n1	> 9.55	> 9.55	0	100	0
> 10.7	> 10.7	> 10.7	CCn1nc(C(=O)Nc2nnc(CCSc3ccccc3)o2)cc1C	> 10.7	> 10.7	0	100	0
